Results published in ChEMBL document CHEMBL5380838, “Novel Aryl Sulfonamide Derivatives as NLRP3 Inflammasome Inhibitors for the Potential Treatment of Cancer” (J Med Chem, 2023).
The source made the active and inactive calls. The rule behind the calls is not given here.

Assays:
THP-1 [1] = assay: Suppression of NLRP3 expression in LPS-treated human THP-1 cells at 1 to 1000 nM incubated for 30 mins followed by ATP stimulation for 1 hr […]; format: functional, cell-based; settings: dose 1-1000 nM, time 90.0 min
THP-1 [2] = assay: Suppression of pro-IL-1beta expression in LPS-treated human THP-1 cells at 1 to 1000 nM incubated for 30 mins followed by ATP stimulation for 1 hr […]; format: functional, cell-based; settings: dose 1-1000 nM, time 90.0 min
B16-F10 [3] = assay: Antiproliferative activity against LPS-treated mouse B16-F10 cells co-cultured with mouse peritoneal macrophages assessed as decrease in cell growth at 1 uM incubated for 30 mins followed by ATP stimulation for 1 hr measured after 48 hrs by cell counting method; format: functional, cell-based; settings: time 49.5 hrs
Method in brief: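 Transwell co-culture (0.4 µm pores), 48 h: peritoneal macrophages from C57BL/6 mice (2 × 10^5, lower well) primed with LPS 1 µg/mL 2 h, then DMSO or compound 1 µM 30 min, then ATP 1 h; B16-F10 cells (2 × 10^3) in upper insert; tumor cells removed after 48 h and counted by image-based cytometer.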

BMDM = assay: Effect on ASC level in LPS-treated mouse BMDM cells at 1 uM incubated for 30 mins followed by ATP stimulation for 1 hr by Hoechst staining based microscopy; format: functional, cell-based; settings: time 90.0 min
Method in brief: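 BMDMs primed with LPS 1 µg/mL for 2 h, given DMSO or compound 1 µM for 30 min, then 5 mM ATP for 1 h. Cells fixed in 4% PFA, permeabilized with 0.1% Triton X-100, stained with anti-ASC overnight at 4 °C plus fluorescent secondary, nuclei Hoechst 1 µM; confocal imaging with 63× oil objective.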

THP-1 [4] = assay: Suppression of IL-1beta processing in LPS-treated human THP-1 cells at 1 to 1000 nM incubated for 30 mins followed by ATP stimulation for 1 hr by ELISA method; format: functional, cell-based; settings: dose 1-1000 nM, time 90.0 min
[5] = AUC in C57BL/6 mouse at 25 mg/kg, ip measured for 0.083 to 24 hrs by LC-MS/MS analysis; settings: in vivo
[6] = Metabolic stability in human liver microsomes assessed as intrinsic clearance measured per mg protein at 1 uM measured upto 60 mins by LC-MS/MS analysis; format: ADME, Microsome; settings: read-out: CLH
Method in brief: (§1)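 Pooled human or CD-1 male mouse liver microsomes at 0.5 mg/mL with test compound 1 µM in 50 mM phosphate pH 7.4 and 3 mM MgCl2, preincubated 10 min at 37 °C. Percent parent remaining vs 0 min measured by LC-MS/MS. Cli = k/microsomal conc. × 1000; mean ± SD, n = 2.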

[7] = Metabolic stability in mouse liver microsomes assessed as half life measured per mg protein at 1 uM measured upto 60 mins by LC-MS/MS analysis; format: ADME, Microsome; method in brief: as §1
THP-1 [8] = assay: Suppression of ASC expression in LPS-treated human THP-1 cells at 1 to 1000 nM incubated for 30 mins followed by ATP stimulation for 1 hr […]; format: functional, cell-based; settings: dose 1-1000 nM, time 90.0 min
Method in brief: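 PMA-differentiated THP-1 cells (1 × 10^6/well) primed with LPS 1 µg/mL for 3 h, then DMSO or compound in serum-free medium for 30 min, then 5 mM ATP for 1 h. RIPA lysates (20 µg) and concentrated supernatants run on SDS-PAGE and western blotted for NLRP3, ASC, caspase-1 and IL-1β, normalized to GAPDH; three independent experiments.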

Mus musculus = assay: Antiinflammatory activity in LPS-induced C57BL/6 mouse assessed as reduction in IL-1beta production in peritoneal exudate at 25 mg/kg, ip pretreated for 30 mins followed by LPS induction measured after 4 hrs by ELISA method; format: functional, organism-based; settings: time 4.5 hrs
Method in brief: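 C57BL/6 mice given inhibitor 25 mg/kg IP (vehicle DMSO) 30 min before IP LPS 1 mg/kg; after 4 h, peritoneal exudate and blood collected, plasma from centrifugation 1000g 15 min 4 °C; IL-1β measured by ELISA; mean ± SEM of three independent experiments.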

B16-F10 [9] = assay: Effect on NLRP3 expression in cytosolic luciferase-transfected mouse B16-F10 cells xenografted in C57BL/6 mouse at 25 mg/kg, ip administered thrice weekly measured after 14 days by Western blot analysis; format: functional, organism-based; settings: time 14.0 day
Method in brief: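 Tumors from luciferase-expressing B16-F10 grafts in C57BL/6 mice, dosed IP at 25 mg/kg thrice weekly (DMSO controls), were excised at endpoint and homogenized in sucrose/HEPES/IGEPAL lysis buffer. Lysates were western blotted and bands expressed as fold ratio over β-actin (n = 5).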

CC(C)[C@H](NS(=O)(=O)c1ccc([N+](=O)[O-])cc1)C(=O)Nc1c2c(cc3c1CCC3)CCC2
Activity (THP-1 [1]): inactive
Activity (THP-1 [2]): inactive
Activity (B16-F10 [3]): Active
Activity (BMDM): inactive
Activity (THP-1 [4]): Active
AUC [5]: 3880 ng/mL.hr
microsomal CLint at 1 µM [6]: 45.8 µL/min/mg
half-life at 1 µM [7]: 4.8 h
Activity (THP-1 [8]): inactive
Activity (Mus musculus): Active
Activity (B16-F10 [9]): inactive
